# H69AR growth 86K: blocks growth of human H69AR lung tumor cells; viability, % at 10 µM; hit rate 6% among 85,000; H69AR lung tumor viability, ATP luminescence, 72 h; stronger effect = lower value;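 active = viability at or below 40%; inactive = viability above 40%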;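 also: multidrug resistant small cell line overexpressing MRP-1 efflux transporter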
# HUVEC inhibit: inhibitors of human endothelial cell proliferation; HUVEC proliferation, CellTiter-Glo luminescence, 72 h; stronger effect = lower value; viability, % at 10 µM (by protocol); hit rate 1.1% among 86,000; AID 648;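 active = viability at or below 30%; inactive = viability above 30%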
# PTEN del growth: PTEN-deleted cell growth suppression | HCT116 PTEN-null viability, CellTiter-Glo, 60 h; stronger effect = lower value | viability, % at 10 µM | hit rate 1.2% among 140,000 | AID 827;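 active = viability at or below a set limit, 4 SD under the median of all tested compounds, cut at about 3.7% in these data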;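 also: PTEN knockout HCT116 line with beta catenin targeted HCT116 as companion control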
# Lung fibro prol: blocks proliferation of human lung fibroblasts; hit rate 1.1% among 85,000; viability, % at 10 µM; LL 47 human lung fibroblast viability, ATP luminescence; stronger effect = lower value;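 active = viability at or below 50% in the single dose screen; inactive = viability above 50%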;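 also: compound exposure lasted 72 h before the ATP readout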
#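 Material: human LL 47 lung fibroblast cells; quantity: 1,150 cells/well; medium: IMEM plus 15% FBS; doses: 0.1% DMSO in all compound wells; timing: overnight attachment after seeding, then 72 h compound exposure at 37 °C; detection: CellTiter-Glo luminescence; measure: % viability of median cell-only signal; controls: cell-only wells, no compound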
# bCat KO growth: beta-catenin-lacking colon tumor cell growth suppression; HCT116 beta-catenin knockout viability, CellTiter-Glo, 60 h; stronger effect = lower value; hit rate 1.5% among 140,000; viability, % at 10 µM; AID 818;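 active = viability at or under a set limit, the compound median less 4 SD, cut at about 6% in these data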
# A number is an active result; 0 = inactive; - = not tested or not shown. This is one part of a sample in which hits are shown more often than they occur.
SMILES,H69AR growth 86K,HUVEC inhibit,PTEN del growth,Lung fibro prol,bCat KO growth
C/C=C(\CS(=O)(=O)c1ccccc1)S(=O)(=O)c1ccccc1,25,0,0,0,0
O=C(NCC(=O)N(c1cccnc1)C(C(=O)NC1CCCCC1)c1cccnc1)c1ccco1 (stereo unspecified),0,0,0,0,0
CCCCn1c(N)nc2ccccc21,0,0,0,0,0
CC(C)Cn1c(SCC(=O)NCc2ccc(Cl)cc2)nnc1-c1cccc(S(=O)(=O)N2CCOCC2)c1,0,0,0,0,0
Cc1ccc(S(=O)(=O)N(c2nc(NC(C)C)nc(NC(C)C)n2)n2cnnc2)cc1,-,-,0,-,0
O=C1[C@H]2[C@H]3[C@H](O)[C@H](O)C/C(=N\OC[C@@H](O)COCc4ccco4)[C@@H]3CC[C@H]2C(=O)N1c1ccc(F)cc1F,-,-,0,-,0.3
COc1ccc(-c2noc(CSc3nc4ccccc4c(=O)n3-c3ccccc3)n2)cc1,29.0,0,0,0,0
S=C(Cc1cccnc1)N1CCOCC1,-,-,0,-,0
CS(=O)(=O)c1ncc(Cl)c(C(=O)Nc2ccc(N3CCOCC3)cc2)n1,0.2,0,0,-,0
COc1ccc(C(=O)N2CCN(c3cccc(Cl)c3)CC2)c(OC)c1,15,0,0,0,0
CCCCCCCCCCCCCCCC[n+]1cccc2ccccc21,-,-,1.7,-,1.4
N=C1C(c2ccccc2)=C(O)CN1c1cccc(S(=O)(=O)Nc2cccc(C(F)(F)F)c2)c1,-,-,0,-,0
COCc1nnc(NC(=O)c2ccc(S(=O)(=O)N(C)C3CCCCC3)cc2)o1,25,0,0,0,0
Cc1ccc(S(=O)(=O)Cc2ccc(C(=O)N3CCCC3)o2)cc1,0,0,0,0,0
Cc1cc(N2CCCC2)nc(SCC(=O)c2ccccc2)n1,0,0,0,0,0
CCOc1ccc(S(=O)(=O)N2CCN(c3ccc(OC)cc3)CC2)c2cccnc12,34.8,0,0,0,0
CC1=CC(C)(C)n2c(O)c(C3=NC(=S)NC3=O)c3cc(OC(=O)c4cccc5ccccc45)cc1c32,-,-,0.9,-,1.8
CC1=C(C(=O)OCc2ccc3c(c2)OCO3)C(c2ccc(Cl)cc2)NC(=O)N1 (stereo unspecified),29,27,0,0,0
COc1ccc(-c2c(C)nn3c(N4CCC(C(=O)NCCN(C)C)CC4)cc(C)nc23)cc1OC,30,0,0,0,0
O=c1c2c(nc3c(-c4ccc(Cl)cc4)c[nH]n13)CCCC2,20,0,0,0,0
Cc1ccc(NC(=S)N(CCN(C)C)Cc2cc3cc(C)cc(C)c3[nH]c2=O)cc1,-,-,0,-,0
CCOC(=O)c1ccc(NC(=O)C(C)N2C(=O)c3ccccc3C2=O)cc1 (stereo unspecified),0,0,0,0,0
CC1Cc2ccccc2N1Cc1nc2cc(Cl)ccc2c(=O)[nH]1 (stereo unspecified),25,0,0,0,0
O=C(NNC1=C(C(=O)C(F)(F)F)CCC1)c1cccc(Cl)c1,29.4,22.5,0,0,0
CCn1cc([N+](=O)[O-])c(C(=O)N2N=C(c3ccc4ccccc4c3)CC2c2cc(Br)ccc2O)n1 (stereo unspecified),14,10,3.2,0,2.4
SMILES,H69AR growth 86K,HUVEC inhibit,PTEN del growth,Lung fibro prol,bCat KO growth
COc1ccccc1S(=O)(=O)Cc1ccc(C(=O)N2CCN(c3cccc(Cl)c3)CC2)o1,9.4,0,0,0,0
CCCn1c(SCC(=O)Nc2cc(S(=O)(=O)N3CCOCC3)ccc2OC)n[nH]c1=O,-,-,0,-,0
COCCn1c(=NC(=O)C(C)(C)C)sc2cc([N+](=O)[O-])ccc21,-,-,0,-,0
CCCCSc1nnc(-c2ccccc2)c2ccccc12,-,-,0,-,0
Nc1nnnn1/N=C/C(Br)=C/c1ccccc1,0.9,0,3.2,-,0
CCCc1nn(-c2cc(Cl)ccc2OC)c2c1C(=O)CC(C)(C)C2,22,0,0,0,0
Cc1cc(NS(=O)(=O)c2ccccc2)c([N+](=O)[O-])cc1C,-,-,0,-,0
Cc1ccc(S(=O)(=O)NCCC(=O)Nc2ccc(C)cc2C(=O)c2ccccc2)cc1,-,-,0,-,0
COC(=O)c1ccccc1NC(=O)CN1CCC(n2nnc3cc(C)ccc32)CC1,0,0,-,0,-
O=C(OCC(=O)c1c[nH]c2ccccc12)c1ccco1,0,0,0,0,0
Cn1c(O)c(C(C#N)=C2N=c3ccccc3=N2)c2ccccc21,14.1,0,0,0,0
CC(C)(C)c1ccc(OCCNC(=S)NC(=O)c2cccnc2)cc1,-,-,0,-,0
Cc1ccc(-n2c(C)c3c(C)nnc(C)c3c2C)cc1,0,0,-,0,-
Cc1cccc(C)c1OCc1nnc(SCC(=O)Nc2nccs2)n1-c1ccccc1,20,0,0,0,0
C/C(Cn1cnc([N+](=O)[O-])n1)=N/NC(=O)COc1c(Cl)cc(Cl)cc1Cl,-,-,0,-,0
